Assay results pooled from the literature.
Compare with care: the assays were run in different laboratories.
Cell line: A549
Read-out: cell growth or viability

SMILES	technique	concentration	time	quantity	value
N.N.[Cl][Pt][Cl]	MTT	–	–	GI50	14.3 µM
CCOC(=O)CCn1cc(C(=O)c2ccc(F)cc2)c2cc(-c3ccc(N4CCN(C(=O)OC(C)(C)C)CC4)nc3)cnc21	MTT	10 µM	48 h	viability	90.2%
Cc1c(Cc2cccc(N(C)S(=O)(=O)CCCNCCCC(=O)N3CCN(c4ccc(Nc5c(C(N)=O)cnc6ccc(-c7cnc8ccccc8c7)cc56)cc4C(F)(F)F)CC3)c2)c(=O)oc2cc(OC(=O)N(C)C)ccc12	CCK-8	–	–	GI50	4.66 µM
O=C(N/N=C1\C(=O)N(Cc2ccc(Cl)cc2)c2ccccc21)c1cc2ccccc2[nH]1	–	30 µM	–	inhibition	96.9%
COc1ccc(C(=O)c2c[nH]c3ncc(-c4ccc(N5CCN(C(=O)OC(C)(C)C)CC5)nc4)cc23)cc1	MTT	10 µM	48 h	viability	88.1%
COc1cc([C@@H]2c3cc4c(cc3[C@H](O)[C@H]3COC(=O)[C@H]23)OCO4)cc(OC)c1OC	MTT	–	72 h	EC50	0.024 µM
CS(=O)(=O)N1CCN(c2ccc(-c3cnc4[nH]cc(C(=O)c5ccc(F)cc5)c4c3)cn2)CC1	MTT	10 µM	48 h	viability	97.3%
CC(=O)O[C@H]1C[C@H](O[C@H]2[C@@H](O)C[C@H](O[C@H]3[C@@H](O)C[C@H](O[C@H]4CC[C@@]5(C)[C@H](CC[C@@H]6[C@@H]5C[C@@H](O)[C@]5(C)[C@@H](C7=CC(=O)OC7)CC[C@]65O)C4)O[C@@H]3C)O[C@@H]2C)O[C@H](C)[C@H]1O	MTT	5 µM	24 h	inhibition	73.9%
O=C(c1ccc(F)cc1)c1c[nH]c2ncc(-c3ccnc(N4CCNCC4)c3)cc12	MTT	10 µM	48 h	viability	101%
C[C@]12CC[C@H](O)C[C@H]1CC[C@@H]1[C@@H]2C[C@@H](O)[C@]2(C)[C@@H](C3=CC(=O)OC3)CC[C@]12O	MTT	5 µM	24 h	inhibition	72.3%
N#Cc1ccc(CN2C(=O)/C(=N\NC(=O)c3cc4ccccc4[nH]3)c3ccccc32)cc1	–	30 µM	–	inhibition	94.6%
O=C(c1ccc(F)cc1)c1c[nH]c2ncc(-c3ccc(N4CCNCC4)nc3)cc12	MTT	10 µM	48 h	viability	94.7%
O=C(N/N=C1\C(=O)N(Cc2ccccc2)c2ccc(Br)cc21)c1cc2ccccc2[nH]1	–	30 µM	–	inhibition	96.1%
CN1C[C@H](C(=O)N[C@]2(C)O[C@@]3(O)[C@@H]4CCCN4C(=O)[C@H](Cc4ccccc4)N3C2=O)C=C2c3cccc4[nH]cc(c34)C[C@H]21	MTT	–	72 h	EC50	13 µM
O=C(N/N=C1\C(=O)N(Cc2ccccc2)c2ccc(Cl)cc21)c1cc2ccccc2[nH]1	–	30 µM	–	inhibition	99.7%
N.N.[Cl][Pt][Cl]	SRB	–	72 h	EC50	4.5 µM
O=C(N/N=C1\C(=O)N(Cc2ccccc2)c2ccccc21)c1cc2ccccc2[nH]1	–	30 µM	–	inhibition	98.4%
CC[C@@]1(OC(=O)[C@@H]2CCCN2)C(=O)OCc2c1cc1n(c2=O)Cc2cc3cc4c(cc3nc2-1)OCO4	MTT	–	–	IC50	0.031 µM
